Reference: article PMC3856692 (Biochemistry, 2013)
Entries after “also recorded” stand apart in the source; their conditions may differ. Primed or numbered codes have the meaning given here. No end group written: not given here. 5FAM′ = 5-carboxyfluorescein

How the values were obtained:
[1] = 15N relaxation measurements, oligomeric state; format: physicochemical; conditions: 15N relaxation experiments
[2] = molecular target: T1, CHIP (Homo sapiens, UniProt Q9UNE7); assay: Biolayer interferometry; format: binding; conditions: for Binding to CHIP (in words): BLI, Figure 1d / Figure 5
T1 sequence (Q9UNE7 1-303): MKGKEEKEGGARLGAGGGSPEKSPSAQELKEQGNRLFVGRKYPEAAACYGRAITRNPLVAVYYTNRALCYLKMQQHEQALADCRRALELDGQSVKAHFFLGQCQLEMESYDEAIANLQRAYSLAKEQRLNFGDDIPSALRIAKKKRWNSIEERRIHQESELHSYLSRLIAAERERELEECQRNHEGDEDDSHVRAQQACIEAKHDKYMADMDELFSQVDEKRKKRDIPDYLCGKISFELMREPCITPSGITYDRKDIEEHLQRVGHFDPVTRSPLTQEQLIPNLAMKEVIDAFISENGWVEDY

[3] = molecular target: T1, CHIP; assay: Fluorescence polarization; format: binding; conditions: FP, 20 nM tracer, Figure 2
[4] = system: CHIP; assay: 1D 15N NMR relaxation of Hsc70 with or without CHIP; set-up: species or system Human; conditions: 15N relaxation
Method in brief: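 15N-labelled full-length Hsc70 with uncleaved N-terminal His tag, 67 µM in 50 mM K2PO4, 200 µM NRLLLTG, 1 mM ADP, 5 mM MgCl2, 10 mM KCl, 0.02% NaN3, pH 7.2, 25 °C, with or without CHIP, at 800 MHz. 1D 15N R1 (10 h) and R2 (4.5 h) experiments were run, plus CSA/dipolar cross-correlated relaxation (T 10.2 ms). The 9.6–8.6 and 8.6–7.8 ppm regions were integrated and fitted single-exponentially, with jackknife errors.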

[5] = system: CHIP; assay: 1H-15N TROSY NMR of 15N-labeled Hsc70 with CHIP; format: binding, Human; conditions: for Change of C-terminal resonances on CHIP binding (in words): residues 639-646 (GPTIEEVD)
Method in brief: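 800 MHz TROSY of 15N full-length Hsc70 (uncleaved His tag) in 50 mM K2PO4, 110 µM NRLLLTG, 1 mM ADP, 5 mM MgCl2, 10 mM KCl, 0.02% NaN3, pH 7.2. Spectra: Hsc70 alone at 100 µM (12 h); Hsc70:CHIP 57:21 µM and 40:30 µM (52 h each); 67 µM 1:1 with CHIP; 60 µM 1:1:1 with UbcH5. Tail assigned from 250 µM triple-labelled Hsc70(391–646) 3D spectra at 30 °C.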

[6] = molecular target: T2, CHIP (C-terminus of Hsc70 Interacting Protein), full-length human (human, UniProt Q9UNE7 1-303); assay: fluorescence polarisation
T2 sequence (looked up): T1 sequence (Q9UNE7 1-303)

With “SBD: substrate-binding domain, Hsc70 residues 391–646” the “Oligomeric state (in words)” value [1] was “dimeric”.

In the case of “Hsc70ΔEEVD: Hsc70 mutant lacking the EEVD sequence”, the “Binding to CHIP (in words)” value [2] is reported as “Neither the Hsc70ΔSBD, nor the Hsc70ΔEEVD mutant displayed any ability to bind CHIP; also recorded: cannot bind CHIP”.

With “NBD: nucleotide-binding domain, Hsc70 residues 1–383” the “Binding to CHIP (in words)” value ([2]; listed as Hsc70ΔSBD) was “Neither the Hsc70ΔSBD, nor the Hsc70ΔEEVD mutant displayed any ability to bind CHIP; also recorded: cannot bind CHIP”.

For 5FAM-DVEEM, the “Binding / affinity of fluorescent probes for CHIP (in words)” value (“Binding / affinity of fluorescent probes” for short) [3] was “no affinity for CHIP” and the “Binding / affinity of fluorescent probes” value ([3]; listed as DVEEM) was “had no affinity for CHIP”.

With 5FAM-MEEVD the “Binding / affinity of fluorescent probes” value [3] was “nearly identical affinity to the longer peptide” and the “Binding / affinity of fluorescent probes” value ([3]; listed as MEEVD) was “binds with affinity equal to that of the longer probe”.

With “wtHsc70: Human full-length Hsc70 (HspA8; 1–646)” the “Rotational correlation time of structured area with vs without CHIP (in words)” value [4] was “not increased upon binding to CHIP”, the “Oligomeric state (in words)” value [1] was “monomeric at 100 µM” and the “Change of TROSY spectrum on addition of UbcH5c or excess CHIP (in words)” value ([5]; 1:1:1 15N Hsc70, CHIP and UbcH5c, 60 µM, or excess CHIP (data not shown)) was “does not further change the spectrum”. The “Change of TROSY spectrum on CHIP binding (in words)” value ([5]; 800 MHz, ADP and NRLLLTG bound state, pH 7.2, 25°C, 1:1 wtHsc70:CHIP) was “barely distinguishable from that of wtHsc70 alone”, the “Change of resonances of residues 616–636 on CHIP binding (in words)” value ([5]; assigned upstream residues 616–636 of unstructured tail) was “remained visible and relatively unaffected by the presence of CHIP” and the “Change of C-terminal resonances on CHIP binding (in words)” value [5] was “progressively disappear upon complex formation; also recorded: disappear from the wtHsc70 NMR spectrum”. The “Change of C-terminal resonances on CHIP binding (in words)” value ([5]; listed as Hsc70) was “disappear from the NMR spectrum”, the Hsc70-CHIP binding stoichiometry ([2]; Hsc70 per CHIP) was “two molecules of Hsc70” and the Kd ([2]; abstract, binding of Hsc70 to CHIP) was about 60 nM. For the same molecule, the “Slower dissociation than C-terminal peptide” value ([2]; koff, wtHsc70 vs C-terminal peptide) was ~ 5 fold, the “Apparent molecular weight of the Hsc70-CHIP complex” value ([2]; two molecules of Hsc70 and CHIP homodimer) was 210 kDa and the “Increase in binding free energy relative to isolated C-terminal peptide” value ([2]; wtHsc70 vs C-terminal peptide) was 1.08 kcal/M. The “Extra binding free energy beyond EEVD” value ([2]; wtHsc70 vs isolated peptide) was 1.08 kcal/mol.

B1: 5FAM-MEEVD (peptide)
peptide: {5FAM′}-MEEVD
Molecule B1 has a Kd [6] of 1500 ± 76 nM.

B2: 5FAM-DDTSRMEEVD (Hsp90α-derived C-terminus, residues 723-732) (peptide)
peptide: {5FAM′}-DDTSRMEEVD
B2: binds [6].
